Measured values as given in ChEMBL document CHEMBL4041515, “Modulating hydrogen-bond basicity within the context of protein-ligand binding: A case study with thrombin inhibitors that reveals a dominating role for desolvation” (Eur J Med Chem, 2017).

Molecular target: Prothrombin (Homo sapiens, UniProt P00734)
Experiment: Inhibition of thrombin (unknown origin) using CH3SO2-D-Cha-Gly-Arg-pNA.AcOH as substrate measured every 20 sec for 30 mins in presence of NaCl by UV-Visible spectrophotometric method
Procedure, shortened: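 Kinetic chromogenic assay at 25 ± 0.2 °C in 0.02 M Hepes, 0.154 M NaCl (Na⁺ for enzyme activation), final DMSO 6.5 %, pH 7.4 ± 0.05. Thrombin about 8-12 nM final, substrate 100 µM final, inhibitor 0.5-10× preliminary IC50. Enzyme added last to premixed substrate and inhibitor, A405 read. Rates gave dose-response IC50, then Ki via Cheng-Prusoff, and ΔG = RTlnKi.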

| Structure (SMILES) | Ki [µM] |
| --- | --- |
| N=C(N)c1ccc(CNC(=O)[C@@H]2CCCN2C(=O)CCc2ccccc2)cc1 | 0.72 |
| CS(=O)(=O)N1CCC[C@H]1C(=O)NCc1ccc(C(=N)N)cc1 | 68 |
| N=C(N)c1ccc(CNC(=O)[C@@H]2CCCN2C(=O)NCc2ccccc2)cc1 | 14.5 |
| N=C(N)c1ccc(CNC(=O)[C@@H]2CCCN2C(=O)OCc2ccccc2)cc1 | 4 |
| N=C(N)c1ccc(CNC(=O)[C@@H]2CCCN2S(N)(=O)=O)cc1 | 163 |
| N=C(N)c1ccc(CNC(=O)[C@@H]2CCCN2C(=O)CF)cc1 | 44 |

Next, values leading:

| Ki [µM] | Structure (SMILES) |
| --- | --- |
| 250 | CCN1CCC[C@H]1C(=O)NCc1ccc(C(=N)N)cc1 |
| 4.2 | CC(C)(C)CC(=O)N1CCC[C@H]1C(=O)NCc1ccc(C(=N)N)cc1 |
| 11.9 | CC(C)(C)OC(=O)N1CCC[C@H]1C(=O)NCc1ccc(C(=N)N)cc1 |
| 17.9 | N=C(N)c1ccc(CNC(=O)[C@@H]2CCCN2C(=O)C(F)F)cc1 |
| 59 | N=C(N)c1ccc(CNC(=O)[C@@H]2CCCN2C(N)=O)cc1 |
| 68 | CC(=O)N1CCC[C@H]1C(=O)NCc1ccc(C(=N)N)cc1 |
| 13.5 | N=C(N)c1ccc(CNC(=O)[C@@H]2CCCN2C(=O)C(F)(F)F)cc1 |
| 36 | CC(C)(C)NC(=O)N1CCC[C@H]1C(=O)NCc1ccc(C(=N)N)cc1 |
| 7.1 | N=C(N)c1ccc(CNC(=O)[C@@H]2CCCN2S(=O)(=O)C(F)(F)F)cc1 |
